This is a sample that favours compounds with a hit; in the whole collection about 1.8% have one here.
Hep lipid drop: modulators of hepatic lipid droplet formation | 0.4% of 240,000 active | AML12 mouse hepatocytes, oleate lipid droplets, BODIPY imaging | inhibition, % at 6.5 µM | AID 1656;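 active = lipid droplet intensity inhibited by at least 50%, with more than 500 cells counted; inconclusive = wells with under 300 cells, treated as cytotoxic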
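Assay system: AML12 hepatocytes (mouse); Probe or stimulus: oleic acid at 100 µM to induce lipid droplet formation; Dosing: compound at 6.5 µM only; Schedule: compound with oleate, overnight; Detection: fluorescence imaging, 20x objective, two fields per well; Measure: % inhibition of lipid droplet signal.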
697 NFkB inh: lowers PMA/ionomycin-induced NF-kB signal in 697 B cells | 697 B-cell NF-kB luciferase reporter, 16 h | inhibition, % at 4 µM | 0.33% of 330,000 active | AID 435022; in the data active = inhibition above about 35%
TAG inh: triacylglycerol accumulation inhibition; H9c2 cells, Nile Red lipid (TAG) fluorescence; cells loaded with 200 µM oleic acid; inhibition, % at 12.5 µM; 0.66% of 230,000 active; AID 651582;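 active = pattern-corrected inhibition of lipid staining of at least 50% with the nuclear-stain viability signal not falling by more than 50%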;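 note: 0% = DMSO wells and 100% = triacsin C control wells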
Jurkat NFkB inh: lowers PMA/ionomycin-induced NF-kB signal in Jurkat cells; AID 435003; inhibition, % at 4 µM; PMA/ionomycin-induced NF-kB luciferase reporter, luminescence; 0.53% of 330,000 active; in the data active = inhibition above about 50%
Gli-Sufu antag: antagonists of Gli-Sufu signaling. Sufu-KO-LIGHT fibroblasts, Gli luciferase reporter luminescence. inhibition, % at 5 µM. 0.74% of 340,000 active. AID 588413;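 active = inhibition above about 55%, limit read from the data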;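 note: 0% = DMSO-treated cells and 100% = wells with medium but no cells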
hiPSC survival: increases survival of single human iPS cells | 0.044% of 360,000 active | survival enhancement, % at 20 µM | hiPSC single-cell survival, ATPlite luminescence; 100% = ROCK inhibitor wells, 0% = DMSO; in the data active = survival enhancement above about 18%;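 note: cells exposed to compounds for 16 hours before the ATP read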
697 NFkB conf: inhibitors of the PMA/ionomycin-induced NF-kB reporter in 697 B cells, retest. shares compounds with 697 NFkB inh. 697 B-cell NF-kB luciferase, 16 h. inhibition, % at 4 µM. 35% of 2,000 active; in the data active = inhibition mostly above about 28%, no sharp cut-off; inactive = mostly below about 22%
Gli-Sufu confirm: Gli-SUFU antagonism confirmation, single concentration; shares compounds with Gli-Sufu antag; Sufu-KO-LIGHT cells, Gli luciferase reporter, luminescence; inhibition, % at 5 µM; 40% of 2,500 active; AID 602428;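 active = mean inhibition at 5 µM reaching about 45%, limit read from the data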;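 note: plate controls were DMSO-treated cells for no effect and wells lacking cells for full effect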
Gli cytotox: cytotoxicity counter-screen for Gli-SUFU antagonists; Sufu-KO-LIGHT cells cytotoxicity, ATP luminescence; shares compounds with Gli-Sufu antag; AID 651994; 32% of 2,500 active; cytotoxicity, % at 5 µM;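 active = mean cytotoxicity at 5 µM above about 25%, limit read from the data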;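 note: cells exposed to compound overnight for roughly 16 to 18 hours; plate controls were DMSO wells with cells for no effect and medium without cells for full effect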
Wnt3a counter: inhibits Wnt3a reporter, counter-screen for Gli-SUFU antagonists; inhibition, % at 6.25 µM; AID 651995; Wnt-LIGHT cells, Wnt3a-driven luciferase reporter, luminescence; 20% of 2,500 active; shares compounds with Gli-Sufu antag;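 active = mean inhibition above about 25%, limit read from the data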
An asterisk follows results filed as active; ? = inconclusive; . = no result given.

SMILES	Hep lipid drop	697 NFkB inh	TAG inh	Jurkat NFkB inh	Gli-Sufu antag	hiPSC survival	Gli-Sufu confirm	Gli cytotox	Wnt3a counter	others
CCOP(=O)(Cc1cc(C(C)=O)c(C)o1)OCC	-6	19	10	2	68*	-1	11	5	-6
CCOc1ccccc1N=C1SCCCN1C	.	15	.	9	0	1	.	.	.
C=CCOC(=O)COc1cc(C)cc2oc(=O)c3c(c12)CCC3	1	40*	5	13	-2	6	.	.	.	697 NFkB conf=32*
COc1ccccc1CN1CCN(C(=O)COc2cccc(C)c2)CC1	.	-39	6	-7	94*	-2	10	27*	-37
Cc1cc(C=C2C(=O)NC(=O)NC2=O)c(C)n1-c1ccc2c(c1)OCO2	-2	2	.	8	1	2	.	.	.
CCCCOC(=O)COc1cc(C)cc2oc(=O)c3c(c12)CCC3	.	-8	5	-2	3	-1	.	.	.
O=[N+]([O-])c1ccc(C[n+]2c(-c3ccccc3)cc(-c3ccccc3)cc2-c2ccccc2)cc1	.	-92	-40	-1	28	4	.	.	.
O=S(=O)(F)c1ccc2nc(-c3cccc(Sc4ccccc4)c3)cc(Cl)c2c1	-1	-23	-9	-7	-1	0	.	.	.
COc1ccc(C2=NCc3nnc(C)n3-c3ccc(Cl)cc32)cc1Cl	6	45*	18	-31	32	1	.	.	.	697 NFkB conf=35*
O=C1NC2C(=CC(O)C(O)C2O)c2cc3c(c(O)c21)OCO3 (stereo unspecified)	.	.	116	.	84*	-3	92*	78*	104*
CCC(=O)OC(Cc1ccccc1)(c1ccccc1)[C@H](C)CN(C)C (stereo partly specified)	.	17	.	8	-13	-5	.	.	.
CNCC(=O)c1ccccc1	.	6	.	18	-14	0	.	.	.
COC(=O)C1=C(c2ccc(Cl)c(C(F)(F)F)c2)C[C@@H]2CC[C@H]1N2C(=O)NCCOc1ccc(OC)cc1	.	-22	-26	-10	26	0	.	.	.
O=C1NC2C(=CC(O)C(O)C2O)c2cc3c(cc21)OCO3 (stereo unspecified)	.	.	86	.	71*	-2	70*	3	102*
Cc1cccc(-n2c(/C=C/c3ccc([N+](=O)[O-])o3)nc3ccccc3c2=O)c1	?	-29	.	25	72*	-4	63*	31*	22
C/C=C(\C)C(=O)OC1C(C)=C2C(C1OC(=O)CCCCC)C(C)(OC(C)=O)CC(OC(=O)CCC)C1(O)C2OC(=O)C1(C)O (stereo unspecified)	-23	-262	.	12	.	.	.	.	.	697 NFkB conf=-296
Cc1cc(-c2ccccc2)cc(C)[n+]1Cc1ccccc1	.	-10	-17	19	79*	-3	84*	17	32*
CCCC(=O)c1cc(CP(=O)(OCC)OCC)oc1C	-6	1	0	-28	-1	-1	.	.	.
Cc1nc2c(c(=O)[nH]1)C(c1ccc([N+](=O)[O-])cc1)c1c(c3ccccc3oc1=O)O2 (stereo unspecified)	11	-17	.	16	10	.	.	.	.
C[C@]12C=CC(=O)C=C1C=C[C@@H]1C2CC[C@]2(C)C(=O)CCC12 (stereo partly specified)	-14	-9	.	12	6	-1	.	.	.
Cc1cc(/C=C2\C(=O)NC(=O)N(C)C2=O)c(C)n1-c1ccc2c(c1)OCO2	.	7	6	17	69*	-2	23	-1	-20
CCCCCCn1c(=O)c(C(=O)Nc2cnccn2)c(O)c2ccccc21	13	-16	-14	-17	78*	-1	79*	-7	30*
CCN(CC)C(=O)c1ccc(NC(=O)c2cc(S(=O)(=O)N3CCCCCC3)ccc2OC)cc1	.	-10	7	20	13	1	.	.	.
CCOC(=O)[C@]12Cc3ccc4ccccc4c3[C@H]1N(Cc1ccccc1)C(=O)c1ccccc12	.	.	.	.	.	0	.	.	.
C=CCN1CC[C@]23c4c5ccc(O)c4O[C@H]2/C(=N/NC(=O)c2ccccc2)CC[C@@]3(O)[C@H]1C5	.	5	-15	-14	-2	1	.	.	.
SMILES	Hep lipid drop	697 NFkB inh	TAG inh	Jurkat NFkB inh	Gli-Sufu antag	hiPSC survival	Gli-Sufu confirm	Gli cytotox	Wnt3a counter	others
COC(=O)C1=C(c2ccc(C(C)=O)cc2)C[C@@H]2CC[C@H]1N2C(=O)NC(C)C	.	17	5	13	-1	6	.	.	.
COc1ccccc1C1=NCc2nnc(C)n2-c2ccc(Cl)cc21	-4	-3	.	-4	7	-2	.	.	.
CC(NCc1cccc(Cl)c1Cl)C(O)c1ccccc1 (stereo unspecified)	-8	8	.	16	97*	0	17	1	-3
CCOc1cccc(=NC2CCCCC2)c2c(C)n(C)c(C)c12	-7	3	6	7	86*	-1	89*	44*	4
Cn1c(=O)cc(OCC(=O)N2CCC3(CC2)OCCO3)c2ccccc21	-3	42*	.	15	9	0	.	.	.	697 NFkB conf=40*
CC(NCc1ccc(Cl)cc1Cl)C(O)c1ccccc1 (stereo unspecified)	.	7	.	-11	-14	-1	.	.	.
C[C@]12CCC(=O)C=C1CC[C@@H]1[C@@H]2C(=O)C[C@]2(C)C(=O)CC[C@@H]12	-4	-24	10	-6	-4	2	.	.	.
CN1CCN(Cc2nc3ccccc3n2C)CC1	.	-2	.	-5	4	1	.	.	.
CC(NC(=O)Cc1cccc2ccccc12)C(=O)N1CCC(=O)CC1 (stereo unspecified)	4	7	0	-2	4	0	.	.	.
CC1CCCC(C2(O)C(=O)Nc3ccccc32)C1=O (stereo unspecified)	-10	-6	.	-4	96*	4	31	15	10
Cn1c(NN=O)nc2ccccc21	20	-2	37	21	83*	-3	37	23	12
Cn1cnc([N+](=O)[O-])c1Sc1ccc([N+](=O)[O-])cc1	-4	36*	0	20	10	0	.	.	.	697 NFkB conf=43*
CNC(=O)c1cccn(Cc2ccc(C(F)(F)F)cc2)c1=O	24	50*	31	6	42	2	.	.	.	697 NFkB conf=61*
CC(C)C(NC(=O)C(C(C)C)N(C)C)C(=O)N(C)C(C(=O)N1CCCC1C(=O)N1CCCC1C(=O)NCc1ccccc1)C(C)C (stereo unspecified)	.	.	39	.	51	-2	57*	52*	14

Screening data as filed in PubChem BioAssay.
